# Reference: ChEMBL document CHEMBL3045023, “Design, synthesis, and antiviral activity evaluation of phenanthrene-based antofine derivatives” (2012)
# Tested on: Tobacco mosaic virus
# Test: Antiviral activity against Tobacco mosaic virus (TMV) inoculation on Nicotiana tabacum L. whole leaves assessed as virus inactivation effect at 500 ug/mL measured 3 to 4 days post inoculation
# Assay type: functional
# Settings: not given
# In short: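 TMV was mixed with an equal volume of compound solution for 30 min. The mixture was inoculated on the left half of N. tabacum L. leaves, and virus mixed with solvent on the right half as control. Local lesions were recorded 3–4 days post-inoculation, in triplicate. Inhibition % was calculated from average lesion numbers versus control.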
row,SMILES,Activity [%]
1,CCN(CC)C(=O)[C@H]1CCCCN1Cc1c(Br)c2cc(OC)c(OC)cc2c2cc(OC)c(OC)cc12,13.7
2,CCN(CC)C(=O)[C@@H]1CCCCN1Cc1c(Br)c2cc(OC)c(OC)cc2c2cc(OC)ccc12,25.2
3,CCN(CC)C(=O)[C@H]1CCCCN1Cc1c(Br)c2cc(OC)c(OC)cc2c2cc(OC)ccc12,15.4
4,COc1ccc2c(CN3CCC[C@H]3C(N)=O)c(Br)c3cc(OC)c(OC)cc3c2c1,14.5
5,COc1cc2c(Br)c(CN3CCC[C@H]3C#N)c3cc(OC)c(OC)cc3c2cc1OC,10.3
6,COc1ccc2c(Br)c(CN3CCC[C@H]3C#N)c3cc(OC)c(OC)cc3c2c1,27.7
7,COc1ccc2c(CN3CCC[C@H]3C#N)c(Br)c3cc(OC)c(OC)cc3c2c1,12.6
8,CCN(CC)C(=O)c1cccn1Cc1c(Br)c2cc(OC)c(OC)cc2c2cc(OC)c(OC)cc12,20
9,CCN(CC)C(=O)[C@@H]1CCCN1Cc1c(Br)c2cc(OC)c(OC)cc2c2cc(OC)c(OC)cc12,22
10,CCN(CC)C(=O)[C@H]1CCCN1Cc1c(Br)c2cc(OC)c(OC)cc2c2cc(OC)c(OC)cc12,21.3
11,CCN(CC)C(=O)[C@@H]1CCCN1Cc1c(Br)c2ccc(OC)cc2c2cc(OC)c(OC)cc12,23.7
12,CCN(CC)C(=O)[C@H]1CCCN1Cc1c(Br)c2ccc(OC)cc2c2cc(OC)c(OC)cc12,26.9
13,CCN(CC)C(=O)[C@@H]1CCCN1Cc1c(Br)c2ccc(OC)c(Br)c2c2cc(OC)c(OC)cc12,17.8
14,CCN(CC)C(=O)[C@H]1CCCN1Cc1c(Br)c2ccc(OC)c(Br)c2c2cc(OC)c(OC)cc12,10.4
15,CCN(CC)C(=O)[C@@H]1CCCN1Cc1c(Br)c2cc(OC)c(OC)cc2c2cc(OC)ccc12,15.7
16,CCN(CC)C(=O)[C@H]1CCCN1Cc1c(Br)c2cc(OC)c(OC)cc2c2cc(OC)ccc12,27.6
17,CCN(CC)C(=O)[C@@H]1CCCN1Cc1c(Br)c2cc(OC)c(OC)cc2c2c(Br)c(OC)ccc12,20.7
18,CCN(CC)C(=O)[C@H]1CCCN1Cc1c(Br)c2cc(OC)c(OC)cc2c2c(Br)c(OC)ccc12,30.2
19,CCN(CC)C(=O)[C@@H]1CCCCN1Cc1c(Br)c2cc(OC)c(OC)cc2c2cc(OC)c(OC)cc12,21.5
20,COc1cc2cc(C(=O)N3CCC[C@H]3C(N)=O)c3cc(OC)c(OC)cc3c2cc1OC,25.3
21,COc1cc2cc(C(=O)N3CCC[C@H]3C#N)c3cc(OC)c(OC)cc3c2cc1OC,17.6
22,COc1cc2cc(C(=O)N3CCC[C@H]3CO)c3cc(OC)c(OC)cc3c2cc1OC,29.5

# Tested on: Tobacco mosaic virus
# Test: Antiviral activity against Tobacco mosaic virus (TMV) inoculation on Nicotiana tabacum L. whole leaves assessed as virus infection protective effect at 500 ug/mL measured 3 to 4 days post inoculation
# Assay type: functional
# Settings: not given
# In short: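 On N. tabacum L. leaves of the same age, compound was smeared on the left half and solvent on the right half as control. After 12 h, leaves were dusted with silicon carbide, brush-inoculated with TMV (6 × 10−3 mg/mL), then washed. Local lesions were counted 3–4 days later, in triplicate. Inhibition % was calculated from average lesion numbers versus control.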
row,SMILES,Activity [%]
1,CCN(CC)C(=O)[C@H]1CCCCN1Cc1c(Br)c2cc(OC)c(OC)cc2c2cc(OC)c(OC)cc12,21.7
2,CCN(CC)C(=O)[C@@H]1CCCCN1Cc1c(Br)c2cc(OC)c(OC)cc2c2cc(OC)ccc12,34.3
3,CCN(CC)C(=O)[C@H]1CCCCN1Cc1c(Br)c2cc(OC)c(OC)cc2c2cc(OC)ccc12,21.3
4,COc1ccc2c(CN3CCC[C@H]3C(N)=O)c(Br)c3cc(OC)c(OC)cc3c2c1,0
5,COc1cc2c(Br)c(CN3CCC[C@H]3C#N)c3cc(OC)c(OC)cc3c2cc1OC,33.3
6,COc1ccc2c(Br)c(CN3CCC[C@H]3C#N)c3cc(OC)c(OC)cc3c2c1,24.5
7,COc1ccc2c(CN3CCC[C@H]3C#N)c(Br)c3cc(OC)c(OC)cc3c2c1,15.3
8,CCN(CC)C(=O)c1cccn1Cc1c(Br)c2cc(OC)c(OC)cc2c2cc(OC)c(OC)cc12,13.1
9,CCN(CC)C(=O)[C@@H]1CCCN1Cc1c(Br)c2cc(OC)c(OC)cc2c2cc(OC)c(OC)cc12,25.3
10,CCN(CC)C(=O)[C@H]1CCCN1Cc1c(Br)c2cc(OC)c(OC)cc2c2cc(OC)c(OC)cc12,27.6
11,CCN(CC)C(=O)[C@@H]1CCCN1Cc1c(Br)c2ccc(OC)cc2c2cc(OC)c(OC)cc12,16.8
12,CCN(CC)C(=O)[C@H]1CCCN1Cc1c(Br)c2ccc(OC)cc2c2cc(OC)c(OC)cc12,27.1
13,CCN(CC)C(=O)[C@@H]1CCCN1Cc1c(Br)c2ccc(OC)c(Br)c2c2cc(OC)c(OC)cc12,15.3
14,CCN(CC)C(=O)[C@H]1CCCN1Cc1c(Br)c2ccc(OC)c(Br)c2c2cc(OC)c(OC)cc12,20.3
15,CCN(CC)C(=O)[C@@H]1CCCN1Cc1c(Br)c2cc(OC)c(OC)cc2c2cc(OC)ccc12,18.9
16,CCN(CC)C(=O)[C@H]1CCCN1Cc1c(Br)c2cc(OC)c(OC)cc2c2cc(OC)ccc12,33.1
17,CCN(CC)C(=O)[C@@H]1CCCN1Cc1c(Br)c2cc(OC)c(OC)cc2c2c(Br)c(OC)ccc12,26.1
18,CCN(CC)C(=O)[C@H]1CCCN1Cc1c(Br)c2cc(OC)c(OC)cc2c2c(Br)c(OC)ccc12,39.2
19,CCN(CC)C(=O)[C@@H]1CCCCN1Cc1c(Br)c2cc(OC)c(OC)cc2c2cc(OC)c(OC)cc12,28.5
20,COc1cc2cc(C(=O)N3CCC[C@H]3C(N)=O)c3cc(OC)c(OC)cc3c2cc1OC,24.3
21,COc1cc2cc(C(=O)N3CCC[C@H]3C#N)c3cc(OC)c(OC)cc3c2cc1OC,10.3
22,COc1cc2cc(C(=O)N3CCC[C@H]3CO)c3cc(OC)c(OC)cc3c2cc1OC,25.6

# Tested on: Tobacco mosaic virus
# Test: Antiviral activity against Tobacco mosaic virus (TMV) inoculation on Nicotiana tabacum L. whole leaves assessed as virus infection curative effect at 500 ug/mL measured 3 to 4 days post inoculation
# Assay type: functional
# Settings: not given
# In short: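 Whole N. tabacum L. leaves of the same age were inoculated with TMV (6.0 × 10−3 mg/mL), then washed and dried. Compound was then smeared on the left half and solvent on the right half as control. Local lesions were counted 3–4 days post-inoculation, in triplicate. Inhibition % was calculated from average lesion numbers versus control.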
row,SMILES,Activity [%]
1,CCN(CC)C(=O)[C@H]1CCCCN1Cc1c(Br)c2cc(OC)c(OC)cc2c2cc(OC)c(OC)cc12,14.2
2,CCN(CC)C(=O)[C@@H]1CCCCN1Cc1c(Br)c2cc(OC)c(OC)cc2c2cc(OC)ccc12,26.4
3,CCN(CC)C(=O)[C@H]1CCCCN1Cc1c(Br)c2cc(OC)c(OC)cc2c2cc(OC)ccc12,17.6
4,COc1ccc2c(CN3CCC[C@H]3C(N)=O)c(Br)c3cc(OC)c(OC)cc3c2c1,5.6
5,COc1cc2c(Br)c(CN3CCC[C@H]3C#N)c3cc(OC)c(OC)cc3c2cc1OC,18.2
6,COc1ccc2c(Br)c(CN3CCC[C@H]3C#N)c3cc(OC)c(OC)cc3c2c1,18.9
7,COc1ccc2c(CN3CCC[C@H]3C#N)c(Br)c3cc(OC)c(OC)cc3c2c1,20.5
8,CCN(CC)C(=O)c1cccn1Cc1c(Br)c2cc(OC)c(OC)cc2c2cc(OC)c(OC)cc12,10.6
9,CCN(CC)C(=O)[C@@H]1CCCN1Cc1c(Br)c2cc(OC)c(OC)cc2c2cc(OC)c(OC)cc12,21.6
10,CCN(CC)C(=O)[C@H]1CCCN1Cc1c(Br)c2cc(OC)c(OC)cc2c2cc(OC)c(OC)cc12,30.2
11,CCN(CC)C(=O)[C@@H]1CCCN1Cc1c(Br)c2ccc(OC)cc2c2cc(OC)c(OC)cc12,8.9
12,CCN(CC)C(=O)[C@H]1CCCN1Cc1c(Br)c2ccc(OC)cc2c2cc(OC)c(OC)cc12,31.6
13,CCN(CC)C(=O)[C@@H]1CCCN1Cc1c(Br)c2ccc(OC)c(Br)c2c2cc(OC)c(OC)cc12,22.3
14,CCN(CC)C(=O)[C@H]1CCCN1Cc1c(Br)c2ccc(OC)c(Br)c2c2cc(OC)c(OC)cc12,13.3
15,CCN(CC)C(=O)[C@@H]1CCCN1Cc1c(Br)c2cc(OC)c(OC)cc2c2cc(OC)ccc12,14.2
16,CCN(CC)C(=O)[C@H]1CCCN1Cc1c(Br)c2cc(OC)c(OC)cc2c2cc(OC)ccc12,31.4
17,CCN(CC)C(=O)[C@@H]1CCCN1Cc1c(Br)c2cc(OC)c(OC)cc2c2c(Br)c(OC)ccc12,23.5
18,CCN(CC)C(=O)[C@H]1CCCN1Cc1c(Br)c2cc(OC)c(OC)cc2c2c(Br)c(OC)ccc12,35.8
19,CCN(CC)C(=O)[C@@H]1CCCCN1Cc1c(Br)c2cc(OC)c(OC)cc2c2cc(OC)c(OC)cc12,26.3
20,COc1cc2cc(C(=O)N3CCC[C@H]3C(N)=O)c3cc(OC)c(OC)cc3c2cc1OC,23.5
21,COc1cc2cc(C(=O)N3CCC[C@H]3C#N)c3cc(OC)c(OC)cc3c2cc1OC,15.6
22,COc1cc2cc(C(=O)N3CCC[C@H]3CO)c3cc(OC)c(OC)cc3c2cc1OC,30.2

# Tested on: Tobacco mosaic virus
# Test: Antiviral activity against Tobacco mosaic virus (TMV) assessed as inhibition of viral growth at 500 ug/mL
# Assay type: functional
# Settings: read-out: GI
# In short: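 Leaves of 5–6-growth-stage tobacco were rub-inoculated with TMV juice (5.88 × 10−2 μg/mL), then cut into halves along the main vein. One half was immersed in 500 μg/mL compound and the other in double-distilled water, each for 20 min. Halves were cultured at 25 °C for 72 h, with at least 3 replicates. Inhibition % = (control − treated average lesion number)/control × 100.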
row,SMILES,inhibition of growth at 500 µg/mL [%]
1,CCN(CC)C(=O)[C@H]1CCCCN1Cc1c(Br)c2cc(OC)c(OC)cc2c2cc(OC)c(OC)cc12,23.5
2,CCN(CC)C(=O)[C@@H]1CCCCN1Cc1c(Br)c2cc(OC)c(OC)cc2c2cc(OC)ccc12,30.7
3,CCN(CC)C(=O)[C@H]1CCCCN1Cc1c(Br)c2cc(OC)c(OC)cc2c2cc(OC)ccc12,12.1
4,COc1ccc2c(CN3CCC[C@H]3C(N)=O)c(Br)c3cc(OC)c(OC)cc3c2c1,0
5,COc1cc2c(Br)c(CN3CCC[C@H]3C#N)c3cc(OC)c(OC)cc3c2cc1OC,24.7
6,COc1ccc2c(Br)c(CN3CCC[C@H]3C#N)c3cc(OC)c(OC)cc3c2c1,20.9
7,COc1ccc2c(CN3CCC[C@H]3C#N)c(Br)c3cc(OC)c(OC)cc3c2c1,22.7
8,CCN(CC)C(=O)c1cccn1Cc1c(Br)c2cc(OC)c(OC)cc2c2cc(OC)c(OC)cc12,18.2
9,CCN(CC)C(=O)[C@@H]1CCCN1Cc1c(Br)c2cc(OC)c(OC)cc2c2cc(OC)c(OC)cc12,17.2
10,CCN(CC)C(=O)[C@H]1CCCN1Cc1c(Br)c2cc(OC)c(OC)cc2c2cc(OC)c(OC)cc12,33.3
11,CCN(CC)C(=O)[C@@H]1CCCN1Cc1c(Br)c2ccc(OC)cc2c2cc(OC)c(OC)cc12,12.5
12,CCN(CC)C(=O)[C@H]1CCCN1Cc1c(Br)c2ccc(OC)cc2c2cc(OC)c(OC)cc12,35.6
13,CCN(CC)C(=O)[C@@H]1CCCN1Cc1c(Br)c2ccc(OC)c(Br)c2c2cc(OC)c(OC)cc12,19.6
14,CCN(CC)C(=O)[C@H]1CCCN1Cc1c(Br)c2ccc(OC)c(Br)c2c2cc(OC)c(OC)cc12,22.4
15,CCN(CC)C(=O)[C@@H]1CCCN1Cc1c(Br)c2cc(OC)c(OC)cc2c2cc(OC)ccc12,23.5
16,CCN(CC)C(=O)[C@H]1CCCN1Cc1c(Br)c2cc(OC)c(OC)cc2c2cc(OC)ccc12,35.7
17,CCN(CC)C(=O)[C@@H]1CCCN1Cc1c(Br)c2cc(OC)c(OC)cc2c2c(Br)c(OC)ccc12,32.5
18,CCN(CC)C(=O)[C@H]1CCCN1Cc1c(Br)c2cc(OC)c(OC)cc2c2c(Br)c(OC)ccc12,42.6
19,CCN(CC)C(=O)[C@@H]1CCCCN1Cc1c(Br)c2cc(OC)c(OC)cc2c2cc(OC)c(OC)cc12,19.7
20,COc1cc2cc(C(=O)N3CCC[C@H]3C(N)=O)c3cc(OC)c(OC)cc3c2cc1OC,27
21,COc1cc2cc(C(=O)N3CCC[C@H]3C#N)c3cc(OC)c(OC)cc3c2cc1OC,12.5
22,COc1cc2cc(C(=O)N3CCC[C@H]3CO)c3cc(OC)c(OC)cc3c2cc1OC,32.8
